Assay results gathered from unrelated publications.
Lines come from different studies, so protocols differ.
Organism: Staphylococcus aureus

Compound	assay	system	conditions	endpoint	value
CN(C)CCCN1c2ccccc2Sc2ccc(Cl)cc21	microbial killing, broth dilution	ATCC43300	18 h	MBC	64 µg/mL
CCS(=O)(=O)Oc1ccc(C=NNC(=O)CSc2nc3c(C)cccc3c(=O)n2-c2ccccc2)cc1	microbial growth, well diffusion	MRSA	20 µg/mL	inhibition zone	3 mm
[H]/N=C(/N)N[C@H]1[C@H](O)[C@@H](O)[C@H](O[C@@H]2O[C@@H](C)[C@](O)(C=O)[C@H]2O[C@@H]2O[C@@H](CO)[C@H](O)[C@@H](O)[C@@H]2NC)[C@@H](N/C(N)=N\[H])[C@@H]1O	microbial growth, well diffusion	MTCC96	1000 µg/mL, 18 h	inhibition zone	24 mm
Cc1cccc2c(=O)n(-c3ccccc3)c(SCC(=O)NN=Cc3ccc(OS(C)(=O)=O)cc3)nc12	microbial growth, well diffusion	MRSA	20 µg/mL	inhibition zone	2 mm
CNC(C)C1CCC(N)C(OC2C(N)CC(N)C(OC3OCC(C)(O)C(NC)C3O)C2O)O1 (stereo not shown)	microbial killing, broth dilution	ATCC25923	24 h	MBC	8000 µM
COc1ccc2cc3[n+](cc2c1OC)CCc1cc2c(cc1-3)OCO2	microbial growth	–	24 h	MIC50	72 µM
Nc1ccc(S(=O)(=O)Nc2ncccn2)cc1	microbial growth, well diffusion	MRSA	20 µg/mL	inhibition zone	2 mm
CC[C@H]1OC(=O)[C@H](C)[C@@H](O[C@H]2C[C@@](C)(OC)[C@@H](O)[C@H](C)O2)[C@H](C)[C@@H](O[C@@H]2O[C@H](C)C[C@H](N(C)C)[C@H]2O)[C@](C)(O)C[C@@H](C)/C(=N\OCOCCOC)[C@H](C)[C@@H](O)[C@]1(C)O	microbial growth	MSSA	clinical isolate	MIC90	64 µg/mL
O=C(O)c1cn(C2CC2)c2cc(N3CCNCC3)c(F)cc2c1=O	microbial growth, broth dilution	–	–	MIC90	3.13 µM
CCS(=O)(=O)Oc1ccc(C=NNC(=O)CSc2nc3c(C)cccc3c(=O)n2-c2ccccc2)cc1OC	microbial growth, well diffusion	MRSA	20 µg/mL	inhibition zone	3 mm
CC(=O)NC[C@H]1CN(c2ccc(N3CCOCC3)c(F)c2)C(=O)O1	microbial growth	MSSA	clinical isolate	MIC90	2 µg/mL
COc1ccc(C=NNC(=O)CSc2nc3c(C)cccc3c(=O)n2-c2ccccc2)cc1OS(C)(=O)=O	microbial growth, well diffusion	MRSA	20 µg/mL	inhibition zone	3 mm
O=C(/C=C/C=C/c1ccccc1)c1ccccc1OCc1ccc(F)cc1	microbial growth, well diffusion	MTCC96	1000 µg/mL, 18 h	inhibition zone	7 mm
CN[C@H](CC(C)C)C(=O)N[C@H]1C(=O)N[C@@H](CC(N)=O)C(=O)N[C@H]2C(=O)N[C@H]3C(=O)N[C@H](C(=O)N[C@H](C(=O)O)c4cc(O)cc(O)c4-c4cc3ccc4O)[C@H](O)c3ccc(c(Cl)c3)Oc3cc2cc(c3O[C@@H]2O[C@H](CO)[C@@H](O)[C@H](O)[C@H]2O[C@H]2C[C@](C)(N)[C@H](O)[C@H](C)O2)Oc2ccc(cc2Cl)[C@H]1O	microbial growth	MRSA	clinical isolate	MIC90	2 µg/mL
O=C(/C=C/C=C/c1ccccc1)c1ccccc1OCc1cccc(Cl)c1	microbial growth, well diffusion	MTCC96	1000 µg/mL, 18 h	inhibition zone	7 mm
CC1(C)S[C@@H]2[C@H](NC(=O)[C@H](N)c3ccccc3)C(=O)N2[C@H]1C(=O)O	microbial growth	MSSA	clinical isolate	MIC90	64 µg/mL
